# Rows were chosen to be rich in hits. Some 5.8% of all compounds tested hit in one or more screens of this group.
# 14-3-3 Bad PPI – disrupts binding of bovine 14-3-3 zeta to phospho-Bad peptide | P63103 | TR-FRET 14-3-3zeta/Dy647-pBad peptide displacement, 1 h | inhibition, % at 21.7 µM | actives 0.71% (n = 220,000);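 active means inhibition above about 70%, limit read from the data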;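 further: 0% = full 14-3-3 plus peptide FRET controls and 100% = background without 14-3-3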
# KCC2 mod – modulates chloride dependent transport by human KCC2; B-score of Tl+ flux slope (higher = more flux/activation; lower = inhibition) at 10 µM; AID 1456; KCC2 cells, thallium flux FluoZin-2 fluorescence; Q9H2X9; actives 2.2% (n = 190,000);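 active means thallium flux slope and its plate-corrected score both differing from the plate sample mean at a set confidence after two filtering rounds, in either direction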;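 further: slope of fluorescence scaled to starting intensity during 10 to 20 s after thallium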
# NCF1 inh – inhibitors of human p47phox binding; P14598; p47phox/p22phox peptide binding, fluorescence polarization, 2 h; inhibition, % at 24.7 µM; actives 0.53% (n = 220,000); AID 1274;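 active means inhibition above about 30%, limit read from the data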;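 further: 0% = p47phox with labelled peptide and 100% = labelled peptide alone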
# Target sequence (P14598 whole entry, looked up): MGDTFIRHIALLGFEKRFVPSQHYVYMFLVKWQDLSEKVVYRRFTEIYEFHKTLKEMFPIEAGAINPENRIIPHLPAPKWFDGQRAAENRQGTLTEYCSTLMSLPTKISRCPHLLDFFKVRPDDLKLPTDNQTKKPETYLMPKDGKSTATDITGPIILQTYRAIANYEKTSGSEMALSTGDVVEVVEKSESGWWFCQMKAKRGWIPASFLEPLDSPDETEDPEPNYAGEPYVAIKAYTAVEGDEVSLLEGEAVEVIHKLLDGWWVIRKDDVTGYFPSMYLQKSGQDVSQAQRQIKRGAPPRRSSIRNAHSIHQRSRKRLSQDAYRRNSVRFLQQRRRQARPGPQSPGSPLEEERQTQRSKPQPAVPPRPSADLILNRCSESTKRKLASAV
# RBBP9 inhibitor – blocks human serine hydrolase RBBP9. O75884. inhibition, % at 7.94 µM. recombinant RBBP9, FP-Rh probe fluorescence polarization. actives 0.2% (n = 220,000);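 active means inhibition above the campaign mean of all tested compounds plus 3 SD, cut at about 14% in these data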;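 further: plate controls were DMSO wells with RBBP9 for no effect and wells lacking RBBP9 protein for full effect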
# Target sequence (O75884 whole entry, looked up): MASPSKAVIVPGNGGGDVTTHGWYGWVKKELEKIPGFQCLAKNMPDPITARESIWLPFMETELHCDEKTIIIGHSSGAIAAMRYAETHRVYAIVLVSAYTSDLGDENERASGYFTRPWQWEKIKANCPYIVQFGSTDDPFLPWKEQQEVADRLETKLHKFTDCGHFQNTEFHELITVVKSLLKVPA
#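 System: RBBP9 protein / Buffer or medium: Tris/NaCl buffer pH 8.0 with 0.1% Pluronic / Probe or stimulus: Serine-hydrolase probe FP-Rh, 375 nM pre-mixing / Dosing: 7.94 µM single dose, 0.794% DMSO / Times: enzyme-compound preincubation 30 min, then probe labeling 45 min, 25 °C / Technique: fluorescence polarization (mP), excitation 525 nm, emission 598 nm / Replication: singlicate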
# WT yeast gro inh – growth inhibition of WT yeast, mitochondrial fusion screen; mitochondrial fusion phenotypic screen, WT strain; inhibition, % at 10 µM; actives 2.1% (n = 190,000); AID 1362; in the data active means inhibition above about 58%; tested in S. cerevisiae
# ROMK mod – human ROMK K+ channel modulation, primary screen | P48048 | Tet-inducible ROMK, thallium flux fluorescence; actives lie on both sides | B-score at 10 µM | actives 2% (n = 130,000) | AID 1918;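 active means signal ratio slope over the read window, or its plate-corrected B-score, at least 3 SD from the plate mean, either direction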;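 further: B-score of the F/F0 ratio slope over 7 to 12 s after thallium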
# KCC2 sec1 – KCC2 (human) modulation, secondary assay. shares compounds with KCC2 mod. HEK293-KCC2, thallium flux, FluoZin2 fluorescence; stronger effect = higher value. normalised thallium flux (F/F0 slope) at 10 µM. actives 15% (n = 3,700);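 active means thallium flux slope above the same plate's solvent-only control mean plus 3 SD; inconclusive means the two replicate wells disagree; inactive means no significant difference from solvent-only control wells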
# KCC2 bumet counter – thallium flux despite bumetanide block in KCC2 cells, secondary assay 3 | HEK293-KCC2 + bumetanide/ouabain, thallium flux FluoZin2; stronger effect = higher value | AID 1714 | actives 49% (n = 3,700) | shares compounds with KCC2 mod | normalized thallium flux at 10 µM;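 active means thallium entry rate above the same plate's blocked-transporter control wells by more than 3 SD; inconclusive means the two repeat wells disagree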;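 further: raw slope of fluorescence over initial fluorescence between 10 and 20 s after thallium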
# KCC2 secondary2 – confirmation of human KCC2 transport modulators; shares compounds with KCC2 mod; HEK293-KCC2, thallium flux FluoZin2 fluorescence; actives lie on both sides; F/F0 rise rate, 10–20 s post-thallium; actives 23% (n = 3,700); AID 1715; normalized thallium flux at 10 µM;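 active means thallium flux slope more than 3 SD above or below the plate's solvent-only control mean, mostly below; inconclusive means the two repeat wells disagreed; inactive means no significant shift from solvent-only controls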;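 further: raw slope with 0.1% DMSO as baseline and bumetanide as block control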
# HEK293 Tl flux – parental HEK flux effect, counter-screen; HEK293 parental cells, thallium flux FluoZin2, ouabain; baseline-ratio fluorescence slope, 10–20 s after thallium; actives 46% (n = 3,700); AID 1716; shares compounds with KCC2 mod; thallium flux rate (normalised fluorescence) at 10 µM;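 active means thallium flux rate significantly above the same plate's solvent-only control wells, beyond their mean plus 3 SD; inconclusive means the two replicate wells gave conflicting results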
# KCC2 retest ouab – modulates human KCC2 on retest with ouabain | raw Tl+ flux slope (below DMSO = inhibition, above = activation) at 10 µM | HEK293-KCC2, thallium flux FluoZin2 fluorescence; bidirectional: low = inhibitor, high = activator | actives 48% (n = 3,700) | shares compounds with KCC2 mod | AID 1717;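 active means thallium flux slope beyond 3 SD from same-plate DMSO control mean in most replicates, usually higher, sometimes lower; inconclusive means repeat tests gave conflicting results; inactive means no significant difference from controls in most replicates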;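 further: slope of initial-normalized fluorescence between seconds 10 and 20 after thallium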
# HEK counter2 – acts in parental HEK cells, second KCC2 counter-screen; actives 33% (n = 3,700); HEK293 parental, thallium flux FluoZin-2 fluorescence slope; thallium flux slope at 10 µM; AID 1718; shares compounds with KCC2 mod;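 active means thallium flux slope above the same plate's solvent-control mean plus 3 SD in both duplicate wells; inconclusive means duplicate wells that disagreed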;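 further: run without ouabain in cells lacking the KCC2 cotransporter; slope of fluorescence scaled to its starting value between 10 and 20 s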
# * hit, by the source's call; ? = inconclusive; nt = no result given.
SMILES,14-3-3 Bad PPI,KCC2 mod,NCF1 inh,RBBP9 inhibitor,WT yeast gro inh,ROMK mod,KCC2 sec1,KCC2 bumet counter,KCC2 secondary2,HEK293 Tl flux,KCC2 retest ouab,HEK counter2
CCOC(=O)C1CCCN(C(=O)c2cc3nc(-c4cccc(OC)c4)cc(C(F)(F)F)n3n2)C1 (stereo not drawn),-2,nt,2,2,31,nt,0.007,0.0044,0.029,0.0073,0.02,0.01
CCSS(=O)(=O)c1cccc2cccnc12,15,3.9*,52*,-2,nt,nt,?,0.0079*,0.034,0.01*,?,0.014*
Cc1cc(F)c(F)c(C(=O)N2CCC(C)CC2)c1Cl,-15,0.071,-22,-10,-15,0.15,nt,nt,nt,nt,nt,nt
O=c1ccc(-c2ccccc2)no1,-4,-0.12,-18,-7,nt,nt,nt,nt,nt,nt,nt,nt
COc1ccc(C(=O)NC(=S)NNC(=O)COc2ccccc2)cc1,-8,35*,-23,1,30,1.1,0.023*,0.072*,?,0.036*,0.051*,0.021*
N#C/C(=C\c1cc(Cl)c(OCc2ccc(Cl)cc2)c(Cl)c1)C(N)=O,4,0.48,-6,-4,nt,nt,nt,nt,nt,nt,nt,nt
O=C(/C=C/c1ccc(Br)cc1)NC(=S)N1CCOCC1,-16,8.7*,7,-10,-12,-0.42,0.008,0.024*,0.037,0.017*,0.031*,0.019*
Cc1cccc(OCC(=O)N/N=C/CC(C)c2ccccc2)c1C (stereo not drawn),-3,-4.5*,2,-10,7,-0.93,0.0089,0.0054,0.031,0.0074,?,0.011
COc1ccc([N+](=O)[O-])cc1NS(=O)(=O)c1cccc(C(=O)O)c1,0,0.25,-10,0,nt,nt,nt,nt,nt,nt,nt,nt
O=C(CSc1ccccc1C(=O)O)NCC1CCCCC1,5,1.6,9,-2,-4,-1.2,nt,nt,nt,nt,nt,nt
Cn1nnnc1SCCNCc1ccccc1F,14,nt,-3,-7,-21,nt,nt,nt,nt,nt,nt,nt
CCOC(=O)CCc1c(C(=O)OCC)[nH]c(CC)c1C(=O)OCc1ccccc1,5,-2.1,-1,-15,nt,-0.5,nt,nt,nt,nt,nt,nt
Cc1ccc(CC(=O)NC(C)CCc2ccccc2)cc1 (stereo not drawn),-3,-2.6,-21,-11,13,nt,nt,nt,nt,nt,nt,nt
Cc1cccc(C)c1NC(=S)NCc1ccncc1,-13,0.86,-12,2,nt,nt,nt,nt,nt,nt,nt,nt
CCOC(=O)Cc1csc(NC(=S)NC(=O)c2ccc(F)cc2)n1,-2,11*,0,-7,5,1.4,0.0072,0.039*,0.041*,0.03*,0.046*,0.02*
O=C(NCCc1ccccc1)C1CCC(CNc2nc(=S)[nH]c3ccccc23)CC1 (stereo not drawn),8,0.82,-19,-6,-8,0.67,nt,nt,nt,nt,nt,nt
CCc1ccc(OCc2nnc(SCC(=O)Nc3cccc(C(=O)N4CCOCC4)c3)o2)cc1,4,-3.4*,-4,-4,-17,-0.073,0.0057,0.0046,0.029,0.0072,0.017,0.01
CCC(C)/C(C)=N/NC(=O)CSc1nc2ccccc2[nH]1 (stereo not drawn),6,-0.063,-8,-4,-19,0.019,nt,nt,nt,nt,nt,nt
Cn1nnnc1SCCNCc1ccncc1,68,nt,-4,2,-10,nt,0.0093,0.0072,0.03,?,0.021,0.0095
O=C(N/N=C/c1ccccc1[N+](=O)[O-])c1ccc(COc2ccccc2-c2ccccc2)cc1,-1,0.76,-11,-11,1,nt,nt,nt,nt,nt,nt,nt
CCOc1ccc(N(CCCCO)C(=S)NC(=O)c2ccc(C)c(Br)c2)cc1,-10,13*,-14,-4,36,nt,0.0076,0.049*,0.044*,0.029*,0.046*,0.033*
CCCn1c(SCC(=O)N2CCCCC2)nnc1-c1ccco1,4,5.6*,-3,4,-16,nt,0.0084,0.0061,0.032,0.0074,0.022,0.0097
O=C(Nc1cccnc1)c1ccc(COc2cc(Cl)ccc2Cl)o1,-4,-5.2*,-12,-8,8,nt,0.0063,0.0051,?,0.0081,0.016*,0.0099
COc1cc(C(C)=O)ccc1Oc1ncnc2c1cnn2-c1ccc(F)cc1,1,-0.96,5,-3,-13,nt,nt,nt,nt,nt,nt,nt
C/C(=N\Nc1ccc(S(=O)(=O)N2CCOCC2)cc1[N+](=O)[O-])C(C)C,-6,0.61,3,-7,1,-0.081,nt,nt,nt,nt,nt,nt
SMILES,14-3-3 Bad PPI,KCC2 mod,NCF1 inh,RBBP9 inhibitor,WT yeast gro inh,ROMK mod,KCC2 sec1,KCC2 bumet counter,KCC2 secondary2,HEK293 Tl flux,KCC2 retest ouab,HEK counter2
N#C/C(=C\c1cccs1)C(=O)NCC1CCCO1 (stereo not drawn),2,-0.73,-14,2,22,nt,nt,nt,nt,nt,nt,nt
CC/C(=N\NC(=O)CCC(=O)NCc1ccccc1)c1ccc(O)cc1,-14,1.1,5,3,-18,nt,nt,nt,nt,nt,nt,nt
O=C(N/N=C/c1ccc2cccnc2c1)c1nc2ccccc2c(=O)[nH]1,31,0.34,-3,-10,nt,nt,nt,nt,nt,nt,nt,nt
CCOCCCn1c(=S)[nH]c2cc3c(cc2c1=O)OCO3,-2,5.7*,-12,-9,2,-0.075,?,0.043*,0.035,0.019*,0.04*,?
COc1ccc(S(=O)(=O)Nc2ccc3c(c2)COC3=O)cc1OC,2,0.39,-3,0,-4,0.27,nt,nt,nt,nt,nt,nt
Oc1ccc(N=Nc2ccc3c(c2)OCO3)c2ccccc12,2,9*,0,5,nt,nt,0.015,0.011*,0.028,0.011*,0.02*,0.012
O=C(NCc1ccccc1)c1cccc(COc2cc(Cl)ccc2Cl)c1,-5,-0.084,-7,-6,-13,nt,nt,nt,nt,nt,nt,nt
COc1ccc(/C=C/C(=O)NC(=S)N2CCSCC2)cc1,-11,8.7*,6,-12,16,-0.027,0.018,0.034*,0.035,0.016*,0.025*,0.017*
CCOc1ccc(OCc2ccc(C(=O)Nc3cccnc3)o2)cc1,-3,0.31,-17,-4,23,nt,nt,nt,nt,nt,nt,nt
